# What was measured:
# [1] = molecular target: T1, Endothelin-1 receptor (Rattus norvegicus, UniProt P26684); test: Binding affinity against endothelin A receptor in MMQ cells in rat; assay type: cell-based
# T1 sequence (P26684 whole entry): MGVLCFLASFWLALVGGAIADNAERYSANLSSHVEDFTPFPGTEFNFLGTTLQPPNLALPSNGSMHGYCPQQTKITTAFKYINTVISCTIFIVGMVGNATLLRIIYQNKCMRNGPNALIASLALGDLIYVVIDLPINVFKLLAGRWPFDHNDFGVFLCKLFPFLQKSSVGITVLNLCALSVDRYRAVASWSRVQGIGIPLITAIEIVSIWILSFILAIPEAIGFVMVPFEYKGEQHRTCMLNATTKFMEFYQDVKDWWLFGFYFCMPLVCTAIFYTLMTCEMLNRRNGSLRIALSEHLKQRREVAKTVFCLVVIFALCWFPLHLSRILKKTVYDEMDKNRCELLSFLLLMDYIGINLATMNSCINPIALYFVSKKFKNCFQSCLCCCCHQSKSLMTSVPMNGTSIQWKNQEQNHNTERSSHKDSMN
# [2] = molecular target: T2, Endothelin receptor type B (Homo sapiens, UniProt P24530); test: Binding affinity against human endothelin B receptor in CHO cells; assay type: cell-based
# T2 sequence (P24530 whole entry): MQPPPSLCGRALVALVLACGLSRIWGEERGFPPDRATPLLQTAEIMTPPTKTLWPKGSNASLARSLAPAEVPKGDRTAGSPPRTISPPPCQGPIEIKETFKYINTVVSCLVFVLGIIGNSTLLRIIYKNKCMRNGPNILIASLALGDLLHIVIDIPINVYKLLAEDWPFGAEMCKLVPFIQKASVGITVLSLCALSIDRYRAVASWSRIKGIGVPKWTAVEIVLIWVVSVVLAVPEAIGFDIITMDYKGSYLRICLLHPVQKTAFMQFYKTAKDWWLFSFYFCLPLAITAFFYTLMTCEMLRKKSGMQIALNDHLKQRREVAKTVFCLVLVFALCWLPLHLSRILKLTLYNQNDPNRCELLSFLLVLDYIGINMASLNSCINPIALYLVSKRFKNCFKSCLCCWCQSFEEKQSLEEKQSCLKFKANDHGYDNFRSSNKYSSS
# Outline: (§1)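 Human ET-A and ET-B receptors expressed in CHO cells, run as a second binding assay alongside the rat/porcine screen. IC50 was derived from radioligand displacement: [125I]ET-1 for ET-A and [125I]ET-3 for ET-B.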
# [3] = Compound was evaluated for pharmacokinetic data, Cmax; assay type: ADME, organism-based; conditions: in vivo
# Outline: (§2)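 Rats (n = 3) were given 10 mg/kg by oral gavage. Plasma drug concentration was followed over time and compared with the intravenous time course. Oral half-life, Cmax, AUC and oral bioavailability were derived from these profiles.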
# [4] = (§3) Compound was evaluated for bioavailability; assay type: ADME, organism-based; conditions: eutheria, in vivo; outline: as §2
# [5] = Compound was evaluated for pharmacokinetic data, area under curve (AUC); assay type: ADME; outline: as §2
# [6] = Compound was evaluated for half life period when administered orally; assay type: ADME, organism-based; conditions: in vivo, po; outline: as §2
# [7] = Compound was evaluated for half life period when administered intravenously; assay type: ADME, organism-based; conditions: in vivo, iv
# Outline: (§4)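 Rats were dosed by intravenous injection at 5 mg/kg. Plasma drug levels were followed over time, and half-life was derived from the iv time course.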
# [8] = Compound was evaluated for half-life period when administered intravenously; assay type: ADME, organism-based; conditions: in vivo, iv; outline: as §4
# [9] = molecular target: T3, Endothelin-1 receptor (Homo sapiens, UniProt P25101); test: Binding affinity against human Endothelin A receptor; outline: as §1
# T3 sequence (P25101 whole entry): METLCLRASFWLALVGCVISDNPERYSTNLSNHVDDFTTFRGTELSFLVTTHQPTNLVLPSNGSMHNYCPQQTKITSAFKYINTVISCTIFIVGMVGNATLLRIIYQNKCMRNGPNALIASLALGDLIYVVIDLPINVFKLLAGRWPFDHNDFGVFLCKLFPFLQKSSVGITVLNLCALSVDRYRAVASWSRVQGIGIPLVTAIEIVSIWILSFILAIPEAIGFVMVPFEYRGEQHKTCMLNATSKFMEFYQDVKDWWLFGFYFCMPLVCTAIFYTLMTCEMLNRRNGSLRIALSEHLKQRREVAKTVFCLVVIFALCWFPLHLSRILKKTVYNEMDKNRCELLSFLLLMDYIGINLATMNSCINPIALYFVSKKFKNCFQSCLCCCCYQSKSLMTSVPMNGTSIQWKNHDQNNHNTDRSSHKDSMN
# [10] = as §3; assay type: ADME, organism-based; conditions: eutheria, in vivo; remark: listed apart in the source
# Outline: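 Rats received the drug by intravenous injection (5 mg/kg) and by oral gavage (10 mg/kg), three rats per route. Plasma drug levels were followed over time. Oral bioavailability (F) was derived by comparing plasma exposure after oral dosing with that after iv dosing.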
compound,measurement,setting,value
CCCCN(CCCC)C(=O)CN1C[C@H](c2ccc3occc3c2)[C@@H](C(=O)O)[C@@H]1c1ccc(OC)cc1,IC50,[1],0.48 nM
CCCCN(CCCC)C(=O)CN1C[C@H](c2ccc3c(c2)OCCO3)[C@@H](C(=O)O)[C@@H]1c1ccc(OC)cc1,IC50,[1],0.85 nM
CCCCN(CCCC)C(=O)CN1C[C@H](c2ccc3c(c2)OCO3)[C@@H](C(=O)O)[C@@H]1c1ccc(CCC)cc1,IC50,[1],1.06 nM
CCCCN(CCCC)C(=O)CN1C[C@H](c2ccc3c(c2)CCO3)[C@@H](C(=O)O)[C@@H]1c1ccc(C)cc1,IC50,[1],0.78 nM
CCCCN(CCCC)C(=O)CN1C[C@H](c2ccc3c(c2)OCCO3)[C@@H](C(=O)O)[C@@H]1c1ccc(CC)c(F)c1,IC50,[2],950 nM
CCCCN(CCCC)C(=O)CN1C[C@H](c2ccc3c(c2)OCCO3)[C@@H](C(=O)O)[C@@H]1c1ccc(CC)cc1,IC50,[1],5.2 nM
CCCCN(CCCC)C(=O)CN1C[C@H](c2ccc3c(c2)OCO3)[C@@H](C(=O)O)[C@@H]1c1ccc(OC)c(OC)c1,IC50,[1],0.11 nM
CCCCN(CCCC)C(=O)CN1C[C@H](c2ccc3c(c2)CCO3)[C@@H](C(=O)O)[C@@H]1c1ccc(CC)cc1,IC50,[1],0.92 nM
CCCCN(CCCC)C(=O)CN1C[C@H](c2ccc3c(c2)OCC3)[C@@H](C(=O)O)[C@@H]1c1ccc(OC)cc1,IC50,[1],1.2 nM
CCCCN(CCCC)C(=O)CN1C[C@H](c2ccc3c(c2)OCO3)[C@@H](C(=O)O)[C@@H]1c1ccc(C)cc1,IC50,[1],0.12 nM
CCCCN(CCCC)C(=O)CN1C[C@H](c2ccc3c(c2)CCO3)[C@@H](C(=O)O)[C@@H]1c1ccc(CC)c(F)c1,IC50,[2],3050 nM
CCCCN(CCCC)C(=O)CN1C[C@H](c2ccc3c(c2)OCO3)[C@@H](C(=O)O)[C@@H]1c1ccc(OC)c(F)c1,IC50,[1],0.07 nM
CCCCN(CCCC)C(=O)CN1C[C@H](c2ccc3c(c2)OCO3)[C@@H](C(=O)O)[C@@H]1c1ccc(C(F)(F)F)cc1,IC50,[1],3.28 nM
CCCCN(CCCC)C(=O)CN1C[C@H](c2ccc3c(c2)OCO3)[C@@H](C(=O)O)[C@@H]1c1ccc(F)c(F)c1,IC50,[1],1.38 nM
CCCCN(CCCC)C(=O)CN1C[C@H](c2ccc3c(c2)OCO3)[C@@H](C(=O)O)[C@@H]1c1ccc(CC)cc1,IC50,[1],0.17 nM
CCCCN(CCCC)C(=O)CN1C[C@H](c2ccc3c(c2)OCO3)[C@@H](C(=O)O)[C@@H]1c1ccc(OC)cc1,Cmax,[3]; read-out: Cmax,3440 ng/mL
same,bioavailability,[4]; read-out: Bioavailability,60.2%
same,AUC,[5],7360 ng·h/mL
same,half-life,[6],6.2 h
CCCCN(CCCC)C(=O)CN1C[C@H](c2ccc3c(c2)CCO3)[C@@H](C(=O)O)[C@@H]1c1ccc(C)c(F)c1 (stereo in doubt; 8),Cmax,[3]; read-out: Cmax,930 ng/mL
same,bioavailability,[4]; read-out: Bioavailability,65.6%
same,AUC,[5],9400 ng·h/mL
same,half-life,[6],5.8 h
same,half-life,[7],4.7 h
same,IC50,[2],4400 nM
CCCCN(CCCC)C(=O)CN1C[C@H](c2ccc3c(c2)CCO3)[C@@H](C(=O)O)[C@@H]1c1ccc(C)c(F)c1 (stereo in doubt; 8a),half-life,[8],2.1 h
same,Cmax,[3],1840 ng/mL
same,bioavailability,[4],71.7%
same,Ki,[9],0.039 nM
same,AUC,[5],12500 ng·h/mL
same,T1/2,[6],4.7 h
same,IC50,[2],6200 nM
CCCCN(CCCC)C(=O)CN1C[C@H](c2cc(OC)c3c(c2)OCO3)[C@@H](C(=O)O)[C@@H]1CC(C)(C)CCC [ABT-546],bioavailability,[10],47.7%
same,AUC,[5],3270 ng·h/mL

# — ChEMBL document CHEMBL1134271 (J Med Chem, 2001)
